The test system of one assay is A549. Kind of assay: Cytotoxicity against human A549 cells after 44 hrs by MTT assay. It counts as functional. The note with it: A549, 44 h, read-out: ED50 (the source's name). A digest of the protocol: (§1)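 Exposure to compound lasted 44 h. SF-295 cells were kept in RPMI 1640 and A549 cells in F-12, each with 10% FBS, antibiotics and L-glutamine, at 37 °C and 5% CO2. Medium was then replaced with MTT-containing medium (phenol red-free RPMI for SF-295, F-12 for A549) up to 48 h total. Cells were solubilized overnight at room temperature in HCl/Triton X-100/isopropanol stop solution, and absorbance was read at 540 and 650 nm. ED50 was derived from the dose-response.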
A general note: Formazan colour is commonly taken as a measure of viable cells.

The test system of assay [1] is SF-295. Kind of assay: Cytotoxicity against human SF295 cells after 44 hrs by MTT assay. The assay is classed as functional. The conditions noted are these: SF-295, 44 h, read-out: ED50 (the source's name). A digest of the protocol:
as §1

For assay [2], the system named is SF-295. Kind of assay: Cellular uptake in human SF295 cells assessed as perinuclear localization at 500 nM after 24 hrs by fluorescence microscopy. It counts as functional, cell-based. The procedure, abridged:
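SF-295 glioma cells, from NCI, grown in RPMI 1640 with 10% FBS, amphotericin B, penicillin/streptomycin and L-glutamine at 37 °C, 5% CO2. Plated on coverslips and exposed to compound at 500 nM for 24 h at about 45% confluency. Then washed three times in PBS, fixed in 4% formaldehyde for 15 min, nuclei stained with DAPI, and compound fluorescence imaged.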

The record followed here is ChEMBL document CHEMBL1221389, “Fluorescent schweinfurthin B and F analogs with anti-proliferative activity” (2010).

Activity calls are given as the source filed them. No cut-off for these calls is given here.

Take `COc1cc(/C=C/c2cc(O)c(/C=C/c3ccc([N+](=O)[O-])cc3)c(O)c2)cc2c1O[C@]1(C)CC[C@@H](O)C(C)(C)[C@H]1C2`: the EC50 with A549 came to 800 nM; in the assay with SF-295 [1] it was 50 nM.

Turning to `COc1ccc(/C=C/c2cc(O)c(/C=C/c3ccc(N)cc3)c(OC)c2)cc1OC`, the results for the EC50 in the assay on A549 and in the assay on SF-295 [1] were above 10000 nM and above 1000 nM, respectively.

Consider `COc1cc(/C=C/c2cc3c(c(OC)c2)O[C@]2(C)C[C@@H](O)[C@@H](O)C(C)(C)[C@H]2C3)cc(O)c1/C=C/c1ccc([N+](=O)[O-])cc1`, for which the EC50 in the assay with A549 worked out at 700 nM; with SF-295 [1], 40 nM.

Consider `COc1cc(/C=C/c2cc3c(c(OC)c2)O[C@]2(C)C[C@@H](O)[C@@H](O)C(C)(C)[C@H]2C3)cc(O)c1/C=C/c1ccc(N)cc1`, for which the EC50 in the assay on A549 came out at 3200 nM; with SF-295 [1], 20 nM.

In the case of `COc1cc(/C=C/c2cc3c(c(OC)c2)O[C@]2(C)CC[C@@H](O)C(C)(C)[C@H]2C3)cc(O)c1/C=C/c1ccc(N)cc1`, the EC50 in the assay on A549 came to 3000 nM; in the assay on SF-295 [1], 400 nM.

For `COc1cc(/C=C/c2cc3c(c(OC)c2)O[C@]2(C)CC[C@@H](O)C(C)(C)[C@H]2C3)cc(O)c1/C=C/c1ccc([N+](=O)[O-])cc1`, the result in the assay on SF-295 [2] was Active. The EC50 worked out at 2700 nM with A549 and 100 nM in the assay with SF-295 [1].

Consider `COc1ccc(/C=C/c2cc(O)c(/C=C/c3ccc([N+](=O)[O-])cc3)c(OC)c2)cc1OC`, for which the EC50 in the assay with A549 was above 10000 nM; with SF-295 [1], above 1000 nM.
